Experimental data reported in ChEMBL document CHEMBL3044720, “Phytotoxic Eremophilanes from Ligularia macrophylla” (J Agric Food Chem, 2007).
Activity calls are given as the source filed them. The rule behind the calls is not given here.

System: Allium cepa
Test: Inhibition of mitotic cell division in Allium cepa cv. Evergreen (onion) root tips assessed as cell count at anaphase stage of cell cycle at 100 to 300 uM at 24 degC
Type: functional, organism-based

Row | Compound | inhibition
1 | Cc1coc2c1[C@@H]1OC(=O)[C@H]3CCC[C@H](C2)[C@@]31C | inactive

System: Lactuca sativa
Test: Phytotoxic activity against Lactuca sativa (lettuce) seeds assessed as inhibition of germination at 100 uM at 26 degC measured 7 days post-drug dose
Type: functional, organism-based
Method in brief: (§1)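 Each well held 5 mg lettuce or 10 mg bentgrass seed plus 250 µL of compound in water with 3% acetone final; acetone/water controls were included. Sealed plates were kept at 26 °C under continuous light (173 µmol/m²/s). Germination was rated visually on a 0–5 scale (0 = no effect, 5 = no germination/growth) against controls, after 7 days for lettuce and 12 days for bentgrass.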

Row | Compound | inhibition
2 | Cc1coc2c1[C@@H]1OC(=O)[C@H]3CCC[C@H](C2)[C@@]31C | inactive

System: Lactuca sativa
Test: Phytotoxic activity against Lactuca sativa (lettuce) seeds assessed as inhibition of germination at 1 uM at 26 degC measured 7 days post-drug dose
Type: functional, organism-based
Method in brief: as §1

Row | Compound | inhibition
3 | Cc1coc2c1[C@@H]1OC(=O)[C@H]3CCC[C@H](C2)[C@@]31C | inactive

System: Coptotermes formosanus
Test: Antitermite activity against greater than third-instar stage of Coptotermes formosanus workers/1 soldier in compound-pretreated filter paper assessed as mortality at 0.5% at 26 degC after 13 days (reference value: 3.8 +/-4.8%)
Type: functional
Method in brief: (§2)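 Test material in acetone (100 µL) was blotted onto 2.5 cm filter paper discs, dried several hours, then moistened with 100 µL water. Each dish held 20 workers (third instar or greater) and two soldiers. Dishes were kept at ca. 100% RH and 26 °C, with water-only controls. Four replicates came from different colonies. Mortality was scored daily for 3 weeks, reported as mean and SD, and compared by ANOVA with Fisher LSD (P < 0.05).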

Row | Compound | mortality [%]
4 | Cc1coc2c1[C@@H]1OC(=O)[C@H]3CCC[C@H](C2)[C@@]31C | 3.8

System: Coptotermes formosanus
Test: Antitermite activity against greater than third-instar stage of Coptotermes formosanus workers/1 soldier in compound-pretreated filter paper assessed as mortality at 0.5% at 26 degC after 1 day (reference value: 0%)
Type: functional
Method in brief: as §2

Row | Compound | mortality [%]
5 | Cc1coc2c1[C@@H]1OC(=O)[C@H]3CCC[C@H](C2)[C@@]31C | 1.3

System: Cucumis sativus
Test: Inhibition of photosynthetic electron transport rate in Cucumis sativa Straight Eight (cucumber) cotyledons assessed as chlorophyll fluorescence at 100 uM at 22 degC measured at 2 to 24 hr post-drug treatment under constant light by fluorometer analysis
Type: functional, organism-based
Method in brief: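 8 mm cotyledon discs were cut from 6-day-old cucumber 'Straight Eight'. Variable chlorophyll fluorescence was read with a pulse-modulated fluorometer before treatment, then at 2, 4, 8 and 24 h. Discs sat in 1 mL 0.1% Tween 20 with 100 µM compound, 0.1% acetone solvent control or 10 µM atrazine, at 22 °C under continuous light; triplicate.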

Row | Compound | inhibition
6 | Cc1coc2c1[C@@H]1OC(=O)[C@H]3CCC[C@H](C2)[C@@]31C | inactive

System: Coptotermes formosanus
Test: Antitermite activity against greater than third-instar stage of Coptotermes formosanus workers/1 soldier in compound-pretreated filter paper assessed as mortality at 0.5% at 26 degC after 21 days (reference value: 3.8 +/-4.8%)
Type: functional
Method in brief: as §2

Row | Compound | mortality [%]
7 | Cc1coc2c1[C@@H]1OC(=O)[C@H]3CCC[C@H](C2)[C@@]31C | 8.8

System: Allium cepa
Test: Inhibition of mitotic cell division in Allium cepa cv. Evergreen (onion) root tips assessed as cell count at telophase stage of cell cycle at 100 to 300 uM at 24 degC
Type: functional, organism-based

Row | Compound | inhibition
8 | Cc1coc2c1[C@@H]1OC(=O)[C@H]3CCC[C@H](C2)[C@@]31C | inactive

System: Allium cepa
Test: Inhibition of mitotic cell division in Allium cepa cv. Evergreen (onion) root tips assessed as cell count at prophase stage of cell cycle at 100 to 300 uM at 24 degC
Type: functional, organism-based

Row | Compound | inhibition
9 | Cc1coc2c1[C@@H]1OC(=O)[C@H]3CCC[C@H](C2)[C@@]31C | inactive

System: Lactuca sativa
Test: Phytotoxic activity against Lactuca sativa (lettuce) seeds assessed as inhibition of germination at 10 uM at 26 degC measured 7 days post-drug dose
Type: functional, organism-based
Method in brief: as §1

Row | Compound | inhibition
10 | Cc1coc2c1[C@@H]1OC(=O)[C@H]3CCC[C@H](C2)[C@@]31C | inactive

System: Lemna aequinoctialis
Test: Phytotoxic activity against three-frond Lemna paucicostata colonies assessed as growth inhibition at 100 uM after 4 days
Type: functional, organism-based
Method in brief: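 Hoagland medium at pH 5.5 was filter-sterilized, with compound added in acetone or EtOH (1% final); tested range 100 to 0.1 µM. Two three-frond colonies from 4–5-day-old stock cultures were placed per well. Total frond area was imaged on days 0–4, and % increase was taken relative to day 0. IC50 came from a four-parameter logistic fit in R drc.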

Row | Compound | growth inhibition (GI)
11 | Cc1coc2c1[C@@H]1OC(=O)[C@H]3CCC[C@H](C2)[C@@]31C | inactive

System: Cucumis sativus
Test: Induction of cell membrane integrity disruption in Cucumis sativus (cucumber) cotyledons assessed as electrolyte leakage at 25 degC by conductivity meter analysis
Type: functional
Method in brief: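 Twenty-five 4 mm cucumber cotyledon discs (~50 mg fresh weight) were bathed in 5 mL of 2% sucrose, 1 mM MES pH 6.5, with 1% (v/v) acetone final in controls and treatments. Incubation was at 25 °C in darkness. Leakage into the bathing medium was followed over time by conductivity; six replicates per treatment.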

Row | Compound | Activity
12 | Cc1coc2c1[C@@H]1OC(=O)[C@H]3CCC[C@H](C2)[C@@]31C | inactive

System: Coptotermes formosanus
Test: Antitermite activity against greater than third-instar stage of Coptotermes formosanus workers/1 soldier in compound-pretreated filter paper assessed as filter paper consumption at 0.5% at 26 degC after 21 days (reference value: 41.4 +/-5.6 mg)
Type: functional

Row | Compound | Activity [mg]
13 | Cc1coc2c1[C@@H]1OC(=O)[C@H]3CCC[C@H](C2)[C@@]31C | 43.1

System: Agrostis stolonifera
Test: Phytotoxic activity against Agrostis stolonifera seeds assessed as inhibition of germination at 1 uM at 26 degC measured 12 days post-drug dose
Type: functional, organism-based
Method in brief: as §1

Row | Compound | inhibition
14 | Cc1coc2c1[C@@H]1OC(=O)[C@H]3CCC[C@H](C2)[C@@]31C | inactive

System: Allium cepa
Test: Inhibition of mitotic cell division in Allium cepa cv. Evergreen (onion) root tips assessed as cell count at metaphase stage of cell cycle at 100 to 300 uM at 24 degC
Type: functional, organism-based

Row | Compound | inhibition
15 | Cc1coc2c1[C@@H]1OC(=O)[C@H]3CCC[C@H](C2)[C@@]31C | inactive

System: Lactuca sativa
Test: Phytotoxic activity against Lactuca sativa (lettuce) seeds assessed as inhibition of germination at 1000 uM at 26 degC measured 7 days post-drug dose
Type: functional, organism-based
Method in brief: as §1

Row | Compound | inhibition
16 | Cc1coc2c1[C@@H]1OC(=O)[C@H]3CCC[C@H](C2)[C@@]31C | inactive

System: Coptotermes formosanus
Test: Antitermite activity against greater than third-instar stage of Coptotermes formosanus workers/1 soldier in compound-pretreated filter paper assessed as mortality at 0.5% at 26 degC after 6 days (reference value: 2.5 +/-5%)
Type: functional
Method in brief: as §2

Row | Compound | mortality [%]
17 | Cc1coc2c1[C@@H]1OC(=O)[C@H]3CCC[C@H](C2)[C@@]31C | 1.3
